{
  "source": "ChEMBL document CHEMBL3399974",
  "about": "“Discovery and SAR of novel series of imidazopyrimidinones and dihydroimidazopyrimidinones as positive allosteric modulators of the metabotropic glutamate receptor 5 (mGlu5)” (Bioorg Med Chem Lett, 2015)",
  "key": {"[1]": {"molecular_target": "T1, Metabotropic glutamate receptor 5 (Rattus norvegicus, UniProt P31424)", "T1 sequence (P31424 whole entry)": "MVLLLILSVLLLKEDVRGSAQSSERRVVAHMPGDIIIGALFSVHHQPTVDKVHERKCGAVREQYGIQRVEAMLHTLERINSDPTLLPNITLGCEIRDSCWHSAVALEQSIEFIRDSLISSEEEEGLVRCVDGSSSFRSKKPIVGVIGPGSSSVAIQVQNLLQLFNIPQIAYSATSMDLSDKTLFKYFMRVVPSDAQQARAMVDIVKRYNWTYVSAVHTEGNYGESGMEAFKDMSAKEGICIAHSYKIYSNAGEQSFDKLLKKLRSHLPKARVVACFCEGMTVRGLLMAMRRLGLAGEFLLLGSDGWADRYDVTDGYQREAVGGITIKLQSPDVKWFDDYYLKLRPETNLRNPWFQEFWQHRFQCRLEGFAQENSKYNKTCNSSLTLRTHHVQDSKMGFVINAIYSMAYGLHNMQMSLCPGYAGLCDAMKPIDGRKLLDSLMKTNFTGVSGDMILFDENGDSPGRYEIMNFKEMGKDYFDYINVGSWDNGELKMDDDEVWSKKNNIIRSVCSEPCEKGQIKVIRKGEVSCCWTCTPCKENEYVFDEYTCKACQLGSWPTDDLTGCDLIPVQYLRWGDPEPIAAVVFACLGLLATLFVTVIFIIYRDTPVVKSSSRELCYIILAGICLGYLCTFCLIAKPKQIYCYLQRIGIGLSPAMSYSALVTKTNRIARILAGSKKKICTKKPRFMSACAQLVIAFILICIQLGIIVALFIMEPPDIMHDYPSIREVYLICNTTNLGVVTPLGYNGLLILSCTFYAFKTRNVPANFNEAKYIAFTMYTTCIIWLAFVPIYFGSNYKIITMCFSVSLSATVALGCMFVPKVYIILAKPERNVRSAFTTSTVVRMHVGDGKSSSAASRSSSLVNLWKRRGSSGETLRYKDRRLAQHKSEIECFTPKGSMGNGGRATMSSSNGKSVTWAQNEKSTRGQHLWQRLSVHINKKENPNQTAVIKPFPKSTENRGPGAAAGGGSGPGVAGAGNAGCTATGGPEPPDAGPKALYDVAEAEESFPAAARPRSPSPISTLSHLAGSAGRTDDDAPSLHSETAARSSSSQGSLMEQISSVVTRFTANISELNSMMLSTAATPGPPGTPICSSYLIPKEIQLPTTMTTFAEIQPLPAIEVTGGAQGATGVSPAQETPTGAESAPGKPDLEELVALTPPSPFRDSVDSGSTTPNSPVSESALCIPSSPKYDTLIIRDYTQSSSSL", "assay": "Positive allosteric modulation at rat mGluR5 expressed in HEK293 cells by calcium mobilization assay", "type": "functional, cell-based", "how_it_was_run": "(§1)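 HEK293 cells stably expressing rat mGlu5 were run in a 'triple add' calcium mobilization assay that detects agonism, PAM and NAM activity together. Response amplitude was expressed as % of the maximal response to 100 µM glutamate. Values are the mean of three or more independent determinations.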"}, "[2]": {"molecular_target": "Metabotropic glutamate receptor 5 (Rattus norvegicus) (UniProt P31424)", "sequence (P31424 21-1203 limits assumed)": "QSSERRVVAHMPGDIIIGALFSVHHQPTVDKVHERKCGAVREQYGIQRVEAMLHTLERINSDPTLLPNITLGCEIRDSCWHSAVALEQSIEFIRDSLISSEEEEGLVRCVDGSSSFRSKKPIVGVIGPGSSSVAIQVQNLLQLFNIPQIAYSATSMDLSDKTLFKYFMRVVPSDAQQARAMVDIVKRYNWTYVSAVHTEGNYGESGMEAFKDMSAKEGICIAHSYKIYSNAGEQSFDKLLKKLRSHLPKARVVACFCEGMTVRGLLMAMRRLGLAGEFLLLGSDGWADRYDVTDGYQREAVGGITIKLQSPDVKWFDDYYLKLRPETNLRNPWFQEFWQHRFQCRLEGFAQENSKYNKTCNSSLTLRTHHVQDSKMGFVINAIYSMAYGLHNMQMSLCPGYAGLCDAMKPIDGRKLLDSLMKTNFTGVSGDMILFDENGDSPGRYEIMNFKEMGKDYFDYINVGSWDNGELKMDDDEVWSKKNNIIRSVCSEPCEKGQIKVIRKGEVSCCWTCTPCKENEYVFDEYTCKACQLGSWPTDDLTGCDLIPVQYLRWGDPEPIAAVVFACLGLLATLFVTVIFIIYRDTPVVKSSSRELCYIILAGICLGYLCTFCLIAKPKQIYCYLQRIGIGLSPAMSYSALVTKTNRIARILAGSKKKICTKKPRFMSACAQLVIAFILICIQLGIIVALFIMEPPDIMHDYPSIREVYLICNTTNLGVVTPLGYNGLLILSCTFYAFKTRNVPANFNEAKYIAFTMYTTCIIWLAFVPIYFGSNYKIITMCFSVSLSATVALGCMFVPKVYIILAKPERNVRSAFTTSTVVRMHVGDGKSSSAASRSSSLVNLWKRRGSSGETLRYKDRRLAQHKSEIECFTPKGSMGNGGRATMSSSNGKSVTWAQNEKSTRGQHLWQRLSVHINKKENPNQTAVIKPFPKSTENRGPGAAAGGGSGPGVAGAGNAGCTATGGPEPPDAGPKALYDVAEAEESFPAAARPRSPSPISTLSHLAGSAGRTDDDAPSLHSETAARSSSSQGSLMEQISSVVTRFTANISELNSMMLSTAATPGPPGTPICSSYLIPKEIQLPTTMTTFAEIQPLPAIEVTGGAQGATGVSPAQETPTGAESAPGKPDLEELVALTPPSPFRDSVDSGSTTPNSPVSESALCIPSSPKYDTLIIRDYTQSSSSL", "assay": "Positive allosteric modulation at rat mGluR5 expressed in HEK293 cells assessed as amplitude of response at 30 uM by calcium mobilization assay relative to glutamate", "type": "functional, cell-based", "how_it_was_run": "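HEK293 cells stably expressing rat mGlu5 were used in a calcium mobilization assay. Test compound was given at 30 µM, and response amplitude is expressed as percent of the maximal response to 100 µM glutamate. Values are the average of three or more independent determinations.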"}, "[3]": {"assay": "Drug metabolism in human liver microsomes assessed as compound metabolized at 1 uM after 15 mins", "type": "ADME", "details": "read-out: Drug metabolism", "how_it_was_run": "(§2)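 Test compound at 1 µM was incubated for 15 min with liver microsomes (human for HLM, rat for RLM). Read-out was % of compound metabolized.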"}, "[4]": {"assay": "Drug metabolism in rat liver microsomes assessed as compound metabolized at 1 uM after 15 mins", "type": "ADME", "details": "read-out: Drug metabolism", "how_it_was_run": "as §2"}, "[5]": {"molecular_target": "T1, Metabotropic glutamate receptor 5", "assay": "Negative allosteric modulation at rat mGluR5 expressed in HEK293 cells by calcium mobilization assay", "type": "functional, cell-based", "details": "for pIC50: read-out: IC50", "how_it_was_run": "as §1"}, "[6]": {"molecular_target": "Metabotropic glutamate receptor 5 (Rattus norvegicus) (UniProt P31424)", "assay": "Negative allosteric modulation at rat mGluR5 expressed in HEK293 cells by calcium mobilization assay relative to glutamate", "details": "30 uM"}, "[7]": {"assay": "Plasma protein binding in human", "type": "ADME, cell-free"}, "[8]": {"assay": "Plasma protein binding in rat", "type": "ADME, cell-free"}, "[9]": {"molecular_target": "Metabotropic glutamate receptor 3 (Homo sapiens, UniProt Q14832)", "sequence (Q14832 whole entry)": "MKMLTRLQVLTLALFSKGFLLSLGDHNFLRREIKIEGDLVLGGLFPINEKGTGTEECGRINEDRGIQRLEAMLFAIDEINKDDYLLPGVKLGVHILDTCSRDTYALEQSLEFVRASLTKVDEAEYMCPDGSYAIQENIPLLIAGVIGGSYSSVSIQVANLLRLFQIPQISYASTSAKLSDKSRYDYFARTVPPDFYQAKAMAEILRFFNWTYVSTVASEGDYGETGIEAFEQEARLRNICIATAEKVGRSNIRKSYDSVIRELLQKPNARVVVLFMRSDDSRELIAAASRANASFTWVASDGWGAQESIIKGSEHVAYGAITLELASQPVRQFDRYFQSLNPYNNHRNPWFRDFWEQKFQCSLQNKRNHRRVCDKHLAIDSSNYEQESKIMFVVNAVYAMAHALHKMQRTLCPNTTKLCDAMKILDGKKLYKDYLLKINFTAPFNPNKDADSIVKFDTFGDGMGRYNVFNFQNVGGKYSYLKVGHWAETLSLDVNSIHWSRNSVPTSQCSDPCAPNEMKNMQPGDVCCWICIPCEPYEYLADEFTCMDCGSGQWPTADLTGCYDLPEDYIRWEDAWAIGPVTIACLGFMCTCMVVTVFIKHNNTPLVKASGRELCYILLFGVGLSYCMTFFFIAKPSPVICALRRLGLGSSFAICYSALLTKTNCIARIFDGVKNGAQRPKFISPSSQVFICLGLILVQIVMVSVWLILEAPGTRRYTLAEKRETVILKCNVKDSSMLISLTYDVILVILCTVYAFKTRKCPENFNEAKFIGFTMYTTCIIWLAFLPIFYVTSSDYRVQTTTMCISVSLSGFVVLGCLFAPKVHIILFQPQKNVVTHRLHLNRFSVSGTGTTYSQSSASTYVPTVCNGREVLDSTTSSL", "assay": "Negative allosteric modulation at mGluR3 (unknown origin)"}, "[10]": {"molecular_target": "Metabotropic glutamate receptor 1 (Homo sapiens, UniProt Q13255)", "assay": "Positive allosteric modulation at mGluR1 (unknown origin)"}, "[11]": {"molecular_target": "Metabotropic glutamate receptor 2 (Homo sapiens, UniProt Q14416)", "sequence (Q14416 whole entry)": "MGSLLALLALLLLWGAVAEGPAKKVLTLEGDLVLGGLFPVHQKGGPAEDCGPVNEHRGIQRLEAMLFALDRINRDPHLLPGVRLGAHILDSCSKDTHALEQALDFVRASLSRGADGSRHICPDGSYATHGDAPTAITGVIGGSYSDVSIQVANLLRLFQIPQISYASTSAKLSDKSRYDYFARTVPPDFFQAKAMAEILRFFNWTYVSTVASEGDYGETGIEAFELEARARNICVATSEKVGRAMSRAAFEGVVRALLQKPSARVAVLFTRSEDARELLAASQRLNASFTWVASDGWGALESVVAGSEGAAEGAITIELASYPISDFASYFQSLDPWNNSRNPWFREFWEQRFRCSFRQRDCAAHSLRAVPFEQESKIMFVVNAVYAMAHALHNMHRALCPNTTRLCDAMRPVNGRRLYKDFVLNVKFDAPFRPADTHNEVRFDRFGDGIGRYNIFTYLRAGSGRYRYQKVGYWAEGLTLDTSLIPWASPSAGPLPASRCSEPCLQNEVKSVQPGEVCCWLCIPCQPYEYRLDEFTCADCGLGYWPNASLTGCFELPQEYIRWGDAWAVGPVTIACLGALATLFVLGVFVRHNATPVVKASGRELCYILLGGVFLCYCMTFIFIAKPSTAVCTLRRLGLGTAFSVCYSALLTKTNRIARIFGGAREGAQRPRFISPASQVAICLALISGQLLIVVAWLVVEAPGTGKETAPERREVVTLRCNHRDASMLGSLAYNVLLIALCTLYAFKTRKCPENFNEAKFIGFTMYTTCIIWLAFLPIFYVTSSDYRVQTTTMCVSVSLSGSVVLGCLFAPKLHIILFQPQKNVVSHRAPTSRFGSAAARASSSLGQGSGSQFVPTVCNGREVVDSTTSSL", "assay": "Positive allosteric modulation at mGluR2 (unknown origin)"}, "[12]": {"molecular_target": "Metabotropic glutamate receptor 4 (Homo sapiens, UniProt Q14833)", "assay": "Positive allosteric modulation at mGluR4 (unknown origin)"}, "[13]": {"molecular_target": "Metabotropic glutamate receptor 6 (Homo sapiens, UniProt O15303)", "sequence (O15303 whole entry)": "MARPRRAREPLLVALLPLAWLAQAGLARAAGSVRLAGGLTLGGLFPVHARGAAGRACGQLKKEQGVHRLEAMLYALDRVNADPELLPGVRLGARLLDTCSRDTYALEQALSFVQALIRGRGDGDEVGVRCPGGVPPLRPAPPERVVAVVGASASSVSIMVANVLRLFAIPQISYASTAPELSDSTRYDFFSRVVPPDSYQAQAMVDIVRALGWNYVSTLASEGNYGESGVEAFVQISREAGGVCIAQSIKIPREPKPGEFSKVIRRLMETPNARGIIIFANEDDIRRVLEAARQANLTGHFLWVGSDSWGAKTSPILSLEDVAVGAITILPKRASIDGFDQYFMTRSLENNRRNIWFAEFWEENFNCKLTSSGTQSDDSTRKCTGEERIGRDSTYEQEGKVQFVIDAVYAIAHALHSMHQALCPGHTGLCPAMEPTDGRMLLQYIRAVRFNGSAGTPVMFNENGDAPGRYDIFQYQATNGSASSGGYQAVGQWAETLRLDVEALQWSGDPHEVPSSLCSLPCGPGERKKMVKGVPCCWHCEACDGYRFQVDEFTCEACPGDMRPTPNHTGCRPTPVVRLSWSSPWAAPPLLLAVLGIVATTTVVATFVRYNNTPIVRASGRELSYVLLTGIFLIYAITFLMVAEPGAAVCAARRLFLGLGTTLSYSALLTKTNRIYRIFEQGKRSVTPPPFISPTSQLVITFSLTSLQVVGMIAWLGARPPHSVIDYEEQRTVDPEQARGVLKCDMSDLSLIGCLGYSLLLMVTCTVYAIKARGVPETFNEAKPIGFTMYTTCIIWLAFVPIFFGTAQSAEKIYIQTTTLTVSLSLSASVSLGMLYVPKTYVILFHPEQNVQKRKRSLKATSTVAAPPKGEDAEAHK", "assay": "Positive allosteric modulation at mGluR6 (unknown origin)"}, "[14]": {"molecular_target": "Metabotropic glutamate receptor 7 (Homo sapiens, UniProt Q14831)", "assay": "Positive allosteric modulation at mGluR7 (unknown origin)"}, "[15]": {"molecular_target": "Metabotropic glutamate receptor 8 (Homo sapiens, UniProt O00222)", "assay": "Positive allosteric modulation at mGluR8 (unknown origin)"}},
  "note": "pEC50, pIC50: −log10 of the molar value.",
  "data": [
    {"molecule": "Cc1cc(-n2ccc3nc(COc4ccccc4)cn3c2=O)ncc1F", "values": [
      {"measurement": "pEC50", "setting": "[1]", "value": 6.36},
      {"measurement": "Emax", "setting": "[2]", "value": 77, "unit": "%"},
      {"measurement": "metabolised at 0.25 h, 1 µM", "setting": "[3]", "value": 17, "unit": "%"},
      {"measurement": "metabolised at 0.25 h, 1 µM", "setting": "[4]", "value": 49, "unit": "%"}
    ]},
    {"molecule": "Cc1c(COc2ccccc2)nc2n1C(=O)N(c1ccc(F)cc1)CC2", "values": [
      {"measurement": "metabolised at 0.25 h, 1 µM", "setting": "[3]", "value": 21, "unit": "%"},
      {"measurement": "metabolised at 0.25 h, 1 µM", "setting": "[4]", "value": 46, "unit": "%"},
      {"measurement": "IC50", "setting": "[5]; read-out: pIC50 (converted)", "value": 525, "unit": "nM"},
      {"measurement": "pIC50", "setting": "[6]", "value": 6.28}
    ]},
    {"molecule": "Cc1cccc(OCc2cn3c(n2)CCN(c2ccc(F)cc2)C3=O)c1", "values": [
      {"measurement": "pEC50", "setting": "[1]", "value": 6.55},
      {"measurement": "Emax", "setting": "[2]", "value": 47, "unit": "%"}
    ]},
    {"molecule": "O=c1n(-c2ccc(F)cc2)ccc2nc(COc3ccc(F)cc3)cn12", "values": [
      {"measurement": "pEC50", "setting": "[1]", "value": 6.43},
      {"measurement": "Emax", "setting": "[2]", "value": 85, "unit": "%"},
      {"measurement": "metabolised at 0.25 h, 1 µM", "setting": "[3]", "value": 11, "unit": "%"},
      {"measurement": "metabolised at 0.25 h, 1 µM", "setting": "[4]", "value": 29, "unit": "%"}
    ]},
    {"molecule": "O=c1n(-c2ccc(F)cc2)ccc2nc(COc3ccccc3)cn12", "values": [
      {"measurement": "pEC50", "setting": "[1]", "value": 6.51},
      {"measurement": "Emax", "setting": "[2]", "value": 83, "unit": "%"},
      {"measurement": "metabolised at 0.25 h, 1 µM", "setting": "[3]", "value": 14, "unit": "%"},
      {"measurement": "metabolised at 0.25 h, 1 µM", "setting": "[4]", "value": 27, "unit": "%"},
      {"measurement": "PPB", "setting": "[7]", "value": 96.4, "unit": "%"},
      {"measurement": "PPB", "setting": "[8]", "value": 93.1, "unit": "%"},
      {"measurement": "pIC50", "setting": "[9]", "value": 6.20},
      {"measurement": "pEC50", "setting": "[10]", "value": "< 5.00"},
      {"measurement": "pEC50", "setting": "[11]", "value": "< 5.00"},
      {"measurement": "pEC50", "setting": "[12]", "value": "< 5.00"},
      {"measurement": "pEC50", "setting": "[13]", "value": "< 5.00"},
      {"measurement": "pEC50", "setting": "[14]", "value": "< 5.00"},
      {"measurement": "pEC50", "setting": "[15]", "value": "< 5.00"}
    ]},
    {"molecule": "O=c1n(-c2ccc(F)cn2)ccc2nc(COc3ccccc3)cn12", "values": [
      {"measurement": "pEC50", "setting": "[1]", "value": 6.23},
      {"measurement": "Emax", "setting": "[2]", "value": 87, "unit": "%"}
    ]},
    {"molecule": "O=c1n(-c2ccc(F)c(F)c2)ccc2nc(COc3ccccc3)cn12", "values": [
      {"measurement": "pEC50", "setting": "[1]", "value": 6.64},
      {"measurement": "Emax", "setting": "[2]", "value": 93, "unit": "%"}
    ]},
    {"molecule": "O=C1N(c2ccc(F)cc2)CCc2nc(COc3ccc(F)cc3)cn21", "values": [
      {"measurement": "pEC50", "setting": "[1]", "value": 6.71},
      {"measurement": "Emax", "setting": "[2]", "value": 88, "unit": "%"},
      {"measurement": "metabolised at 0.25 h, 1 µM", "setting": "[3]", "value": 3, "unit": "%"},
      {"measurement": "metabolised at 0.25 h, 1 µM", "setting": "[4]", "value": 11, "unit": "%"}
    ]},
    {"molecule": "Cc1cc2nc(COc3ccccc3)cn2c(=O)n1-c1ccc(F)cc1", "values": [
      {"measurement": "pEC50", "setting": "[1]", "value": 5.68},
      {"measurement": "Emax", "setting": "[2]", "value": 60, "unit": "%"}
    ]},
    {"molecule": "O=c1[nH]ccc2nc(COc3ccccc3)cn12", "values": [
      {"measurement": "pEC50", "setting": "[1]", "value": "< 4.52"},
      {"measurement": "Emax", "setting": "[2]", "value": 19, "unit": "%"}
    ]},
    {"molecule": "O=c1n(-c2ccc(F)cc2)ccc2nc(COc3ccccc3)c(Cl)n12", "values": [
      {"measurement": "metabolised at 0.25 h, 1 µM", "setting": "[3]", "value": 6, "unit": "%"},
      {"measurement": "metabolised at 0.25 h, 1 µM", "setting": "[4]", "value": 73, "unit": "%"},
      {"measurement": "pIC50", "setting": "[5]", "value": 6.66},
      {"measurement": "pIC50", "setting": "[6]", "value": 8.30}
    ]},
    {"molecule": "O=c1n(-c2ccc(F)cc2)ccc2nc(COc3ccccn3)cn12", "values": [
      {"measurement": "pEC50", "setting": "[1]", "value": 5.50},
      {"measurement": "Emax", "setting": "[2]", "value": 88, "unit": "%"}
    ]},
    {"molecule": "Cc1cn(-c2ccc(F)cc2)c(=O)n2cc(COc3ccccc3)nc12", "values": [
      {"measurement": "metabolised at 0.25 h, 1 µM", "setting": "[3]", "value": 36, "unit": "%"},
      {"measurement": "metabolised at 0.25 h, 1 µM", "setting": "[4]", "value": 71, "unit": "%"},
      {"measurement": "pIC50", "setting": "[5]", "value": 6.00},
      {"measurement": "pIC50", "setting": "[6]", "value": 7.80}
    ]},
    {"molecule": "Cc1ccnc(-n2ccc3nc(COc4ccccc4)cn3c2=O)c1", "values": [
      {"measurement": "pEC50", "setting": "[1]", "value": 5.29},
      {"measurement": "Emax", "setting": "[2]", "value": 64, "unit": "%"}
    ]},
    {"molecule": "Cc1cc(N2CCc3nc(COc4ccccc4)cn3C2=O)ncc1F", "values": [
      {"measurement": "pEC50", "setting": "[1]", "value": 6.43},
      {"measurement": "Emax", "setting": "[2]", "value": 87, "unit": "%"}
    ]},
    {"molecule": "O=C1N(c2cccc(F)c2)CCc2nc(COc3ccccc3)cn21", "values": [
      {"measurement": "pEC50", "setting": "[1]", "value": 6.66},
      {"measurement": "Emax", "setting": "[2]", "value": 82, "unit": "%"},
      {"measurement": "metabolised at 0.25 h, 1 µM", "setting": "[3]", "value": 20, "unit": "%"},
      {"measurement": "metabolised at 0.25 h, 1 µM", "setting": "[4]", "value": 78, "unit": "%"}
    ]},
    {"molecule": "Cc1ccc(N2CCc3nc(COc4ccccc4)cn3C2=O)nc1", "values": [
      {"measurement": "pEC50", "setting": "[1]", "value": 6.31},
      {"measurement": "Emax", "setting": "[2]", "value": 74, "unit": "%"},
      {"measurement": "metabolised at 0.25 h, 1 µM", "setting": "[3]", "value": 35, "unit": "%"},
      {"measurement": "metabolised at 0.25 h, 1 µM", "setting": "[4]", "value": 98, "unit": "%"}
    ]}
  ]
}
